Data as given in ChEMBL document CHEMBL4732243, “Design, synthesis, and structure activity relationship analysis of new betulinic acid derivatives as potent HIV inhibitors” (Eur J Med Chem, 2021).

Assays:
MT4 = assay: Cytotoxicity against human MT4 cells assessed as reduction in cell viability incubated for 2 days by CytoTox-Glo cytotoxicity assay; format: cell-based; conditions: mt4, 48 h, time 2 day
In short: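 Mock-infected MT-4 cells cultured 2 days with a range of compound concentrations. Viability measured by CytoTox-Glo, following the kit protocol, as percent viable cells. CC50 is the concentration giving a 50% reduction in cell viability.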

[1] = test system: Human immunodeficiency virus 1; assay: Antiviral activity against HIV-1 NL4-3 infected in human MT4 cells assessed as reduction in p24 gag protein incubated for 4 days by ELISA; format: functional, organism-based; conditions: Human immunodeficiency virus 1, NL4-3, MT4, 96 h
In short: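 MT-4 cells infected with HIV-1 NL4-3 at MOI 0.01, serial compound concentrations, in 96-well format. Supernatant p24 antigen measured by capture ELISA on day 4 post-infection. IC50 is the concentration that inhibits NL4-3 replication by 50%. Bevirimat run in parallel as the reference.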

| SMILES | CC50 (MT4) | IC50 ([1]; read-out: IC50) | IC50 ([1]; read-out: pIC50 (converted)) |
| --- | --- | --- | --- |
| C=C(C)[C@@H]1CC[C@]2(C(=O)N3CCN(C(=O)/C=C/c4ccc(OCOC)c(OCOC)c4)CC3)CC[C@]3(C)[C@H](CC[C@@H]4[C@@]5(C)CC[C@H](OC(=O)CC(C)(C)C(=O)O)C(C)(C)[C@@H]5CC[C@]43C)[C@@H]12 | > 2000 nM |  |  |
| C=C(C)[C@@H]1CC[C@]2(C(=O)N3CCN(C(=O)/C=C/c4ccc(OC)c(OC)c4)CC3)CC[C@]3(C)[C@H](CC[C@@H]4[C@@]5(C)CC[C@H](OC(=O)CC(C)(C)C(=O)O)C(C)(C)[C@@H]5CC[C@]43C)[C@@H]12 | > 2000 nM |  |  |
| C=C(C)[C@@H]1CC[C@]2(C(=O)N3CCN(CCCCC(=O)N4CCN(C(=O)/C=C/c5ccc6c(c5)OCO6)CC4)CC3)CC[C@]3(C)[C@H](CC[C@@H]4[C@@]5(C)CC[C@H](OC(=O)CC(C)(C)C(=O)O)C(C)(C)[C@@H]5CC[C@]43C)[C@@H]12 | > 2000 nM |  |  |
| C=C(C)[C@@H]1CC[C@]2(C(=O)N3CCN(C(=O)/C=C/c4ccc(O)c(OCc5cccc(Cl)c5)c4)CC3)CC[C@]3(C)[C@H](CC[C@@H]4[C@@]5(C)CC[C@H](OC(=O)CC(C)(C)C(=O)O)C(C)(C)[C@@H]5CC[C@]43C)[C@@H]12 | > 2000 nM | 190 nM |  |
| C=C(C)[C@@H]1CC[C@]2(C(=O)N3CCN(C(=O)/C=C/c4cccc(C(F)(F)F)c4)CC3)CC[C@]3(C)[C@H](CC[C@@H]4[C@@]5(C)CC[C@H](OC(=O)CC(C)(C)C(=O)O)C(C)(C)[C@@H]5CC[C@]43C)[C@@H]12 | > 2000 nM | 560 nM | 562 nM |
| C=C(C)[C@@H]1CC[C@]2(C(=O)N3CCN(C(=O)/C=C/c4ccc(OCOC)c(OCc5cccc(Cl)c5)c4)CC3)CC[C@]3(C)[C@H](CC[C@@H]4[C@@]5(C)CC[C@H](OC(=O)CC(C)(C)C(=O)O)C(C)(C)[C@@H]5CC[C@]43C)[C@@H]12 | > 2000 nM | 460 nM |  |
| C=C(C)[C@@H]1CC[C@]2(C(=O)N3CCN(C(=O)/C=C/c4cc(OC)c(OC)c(OC)c4)CC3)CC[C@]3(C)[C@H](CC[C@@H]4[C@@]5(C)CC[C@H](OC(=O)CC(C)(C)C(=O)O)C(C)(C)[C@@H]5CC[C@]43C)[C@@H]12 | > 2000 nM | 41 nM | 40.7 nM |
| C=C(C)[C@@H]1CC[C@]2(C(=O)N3CCN(C(=O)/C=C/c4ccc(N(C)C)cc4)CC3)CC[C@]3(C)[C@H](CC[C@@H]4[C@@]5(C)CC[C@H](OC(=O)CC(C)(C)C(=O)O)C(C)(C)[C@@H]5CC[C@]43C)[C@@H]12 | > 2000 nM | 27 nM | 26.9 nM |
| C=C(C)[C@@H]1CC[C@]2(C(=O)N3CCN(C(=O)c4cc5cc(OC)ccc5[nH]4)CC3)CC[C@]3(C)[C@H](CC[C@@H]4[C@@]5(C)CC[C@H](OC(=O)CC(C)(C)C(=O)O)C(C)(C)[C@@H]5CC[C@]43C)[C@@H]12 | > 2000 nM | 53 nM | 52.5 nM |
| C=C(C)[C@@H]1CC[C@]2(C(=O)N3CCN(C(=O)/C=C/c4ccccc4OC)CC3)CC[C@]3(C)[C@H](CC[C@@H]4[C@@]5(C)CC[C@H](OC(=O)CC(C)(C)C(=O)O)C(C)(C)[C@@H]5CC[C@]43C)[C@@H]12 | > 2000 nM | 170 nM | 170 nM |
| C=C(C)[C@@H]1CC[C@]2(C(=O)N3CCN(C(=O)/C=C/c4ccc(OCc5cccc([N+](=O)[O-])c5)c(OC)c4)CC3)CC[C@]3(C)[C@H](CC[C@@H]4[C@@]5(C)CC[C@H](OC(=O)CC(C)(C)C(=O)O)C(C)(C)[C@@H]5CC[C@]43C)[C@@H]12 | > 2000 nM | 750 nM | 759 nM |
| C=C(C)[C@@H]1CC[C@]2(C(=O)N3CCN(C(=O)/C=C/c4ccc(Cl)cc4)CC3)CC[C@]3(C)[C@H](CC[C@@H]4[C@@]5(C)CC[C@H](OC(=O)CC(C)(C)C(=O)O)C(C)(C)[C@@H]5CC[C@]43C)[C@@H]12 | > 2000 nM | 360 nM | 363 nM |
| C=C(C)[C@@H]1CC[C@]2(C(=O)N3CCN(C(=O)/C=C/c4ccc(OC)cc4)CC3)CC[C@]3(C)[C@H](CC[C@@H]4[C@@]5(C)CC[C@H](OC(=O)CC(C)(C)C(=O)O)C(C)(C)[C@@H]5CC[C@]43C)[C@@H]12 | > 2000 nM | 76 nM | 75.9 nM |
| C=C(C)[C@@H]1CC[C@]2(C(=O)N3CCN(C(=O)/C=C/c4ccc([N+](=O)[O-])cc4)CC3)CC[C@]3(C)[C@H](CC[C@@H]4[C@@]5(C)CC[C@H](OC(=O)CC(C)(C)C(=O)O)C(C)(C)[C@@H]5CC[C@]43C)[C@@H]12 | > 2000 nM | 110 nM | 110 nM |
| C=C(C)[C@@H]1CC[C@]2(C(=O)N3CCN(C(=O)/C=C/c4ccc(OC)c(Cl)c4)CC3)CC[C@]3(C)[C@H](CC[C@@H]4[C@@]5(C)CC[C@H](OC(=O)CC(C)(C)C(=O)O)C(C)(C)[C@@H]5CC[C@]43C)[C@@H]12 | > 2000 nM | 130 nM | 129 nM |
| C=C(C)[C@@H]1CC[C@]2(C(=O)N3CCN(C(=O)CC(C)(C)C(=O)O)CC3)CC[C@]3(C)[C@H](CC[C@@H]4[C@@]5(C)CC[C@H](Oc6ccc7c(c6)OCO7)C(C)(C)[C@@H]5CC[C@]43C)[C@@H]12 |  | > 1000 nM |  |
| C=C(C)[C@@H]1CC[C@]2(C(=O)N3CCN(C(=O)/C=C/c4cccc(OC)c4)CC3)CC[C@]3(C)[C@H](CC[C@@H]4[C@@]5(C)CC[C@H](OC(=O)CC(C)(C)C(=O)O)C(C)(C)[C@@H]5CC[C@]43C)[C@@H]12 | > 2000 nM | 150 nM | 151 nM |
| C=C(C)[C@@H]1CC[C@]2(C(=O)N3CCN(C(=O)/C=C/c4cccc(OCOC)c4)CC3)CC[C@]3(C)[C@H](CC[C@@H]4[C@@]5(C)CC[C@H](OC(=O)CC(C)(C)C(=O)O)C(C)(C)[C@@H]5CC[C@]43C)[C@@H]12 | > 2000 nM | 90 nM | 89.1 nM |
| C=C(C)[C@@H]1CC[C@]2(C(=O)N3CCN(C(=O)CC(C)(C)C(=O)O)CC3)CC[C@]3(C)[C@H](CC[C@@H]4[C@@]5(C)CC[C@H](O)C(C)(C)[C@@H]5CC[C@]43C)[C@@H]12 |  | > 1000 nM |  |
| C=C(C)[C@@H]1CC[C@]2(C(=O)N3CCN(C(=O)/C=C/c4cccc(OCc5cccc([N+](=O)[O-])c5)c4)CC3)CC[C@]3(C)[C@H](CC[C@@H]4[C@@]5(C)CC[C@H](OC(=O)CC(C)(C)C(=O)O)C(C)(C)[C@@H]5CC[C@]43C)[C@@H]12 | > 2000 nM | 580 nM | 575 nM |
| C=C(C)[C@@H]1CC[C@]2(C(=O)N3CCN(C(=O)/C=C/c4ccc(OCOC)cc4)CC3)CC[C@]3(C)[C@H](CC[C@@H]4[C@@]5(C)CC[C@H](OC(=O)CC(C)(C)C(=O)O)C(C)(C)[C@@H]5CC[C@]43C)[C@@H]12 | > 2000 nM | 200 nM | 200 nM |
| C=C(C)[C@@H]1CC[C@]2(C(=O)N3CCN(C(=O)/C=C/c4cccc(O)c4)CC3)CC[C@]3(C)[C@H](CC[C@@H]4[C@@]5(C)CC[C@H](OC(=O)CC(C)(C)C(=O)O)C(C)(C)[C@@H]5CC[C@]43C)[C@@H]12 | > 2000 nM | 53 nM | 52.5 nM |
| C=C(C)[C@@H]1CC[C@]2(C(=O)O)CC[C@]3(C)[C@H](CC[C@@H]4[C@@]5(C)CC[C@H](OC(=O)CC(C)(C)C(=O)O)C(C)(C)[C@@H]5CC[C@]43C)[C@@H]12 [BEVIRIMAT] | > 2000 nM |  |  |
